ChEMBL document CHEMBL2384907, “Identification of substituted pyrimido[5,4-b]indoles as selective Toll-like receptor 4 ligands” (J Med Chem, 2013)
Active and inactive are the calls of the source. The rule behind the calls is not given here.

Columns and labels:
BMDC = assay: Induction of IL6 secretion in C57BL/6 mouse TLR4 deficient BMDC cells at 10 uM after 18 hrs by ELISA; format: functional, cell-based
Summary of the method: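 BMDC from Tlr4–/– mice (backcrossed 10 generations onto C57BL/6) and wild-type mice incubated with 10 μM compound for 18 h; IL-6 in culture supernatants by ELISA.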

[1] = target: T1, Toll-like receptor 9 (Homo sapiens) (UniProt Q9NR96); assay: Activation of human TLR9 transfected in HEK293 cells at 10 uM after 20 to 24 hrs by SEAP assay; format: cell-based
T1 sequence (whole entry): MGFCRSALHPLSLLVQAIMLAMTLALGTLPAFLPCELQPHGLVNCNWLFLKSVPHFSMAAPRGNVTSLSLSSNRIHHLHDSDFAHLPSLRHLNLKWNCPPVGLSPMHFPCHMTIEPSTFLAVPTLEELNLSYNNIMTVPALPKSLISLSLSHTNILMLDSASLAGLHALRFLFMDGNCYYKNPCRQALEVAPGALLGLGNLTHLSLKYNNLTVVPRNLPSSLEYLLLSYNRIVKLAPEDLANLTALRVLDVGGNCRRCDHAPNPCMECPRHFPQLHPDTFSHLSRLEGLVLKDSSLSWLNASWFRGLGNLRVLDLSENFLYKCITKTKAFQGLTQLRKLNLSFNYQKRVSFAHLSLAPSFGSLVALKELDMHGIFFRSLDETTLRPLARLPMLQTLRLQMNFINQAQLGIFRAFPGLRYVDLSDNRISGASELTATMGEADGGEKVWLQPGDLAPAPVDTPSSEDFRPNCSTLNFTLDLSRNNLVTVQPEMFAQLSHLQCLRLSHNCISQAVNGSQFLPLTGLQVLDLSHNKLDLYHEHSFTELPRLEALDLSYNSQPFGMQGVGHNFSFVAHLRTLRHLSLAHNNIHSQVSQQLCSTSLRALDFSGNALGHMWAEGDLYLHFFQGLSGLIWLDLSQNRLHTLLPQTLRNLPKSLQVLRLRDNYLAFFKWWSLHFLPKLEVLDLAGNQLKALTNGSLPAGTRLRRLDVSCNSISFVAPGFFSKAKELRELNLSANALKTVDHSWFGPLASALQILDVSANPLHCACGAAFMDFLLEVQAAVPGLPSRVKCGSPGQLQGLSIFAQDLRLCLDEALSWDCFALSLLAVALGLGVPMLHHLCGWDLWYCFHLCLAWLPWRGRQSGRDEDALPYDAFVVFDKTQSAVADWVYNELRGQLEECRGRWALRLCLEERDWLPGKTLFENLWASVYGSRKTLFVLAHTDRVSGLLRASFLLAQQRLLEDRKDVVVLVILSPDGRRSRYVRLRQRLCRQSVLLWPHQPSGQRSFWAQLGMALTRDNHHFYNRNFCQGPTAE

- Activity [1]: inactive
SMILES: O=C(CSc1nc2c([nH]c3ccccc32)c(=O)n1-c1ccccc1)NC1CCCCC1
- Activity (BMDC): inactive
